Here are results for 20 compounds from ChEMBL document CHEMBL5357076, “Structure-ATPase Activity Relationship of Rhodamine Derivatives as Potent Inhibitors of P-Glycoprotein CmABCB1” (ACS Med Chem Lett, 2024).

In test [1] the test system is Cyanidioschyzon merolae. The test is described as follows: Binding affinity to Cyanidioschyzon merolae ABCB1 assessed as Km. A digest of the protocol: (§1)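 Purified wild-type CmABCB1 in β-DDM micelles; ATPase activity measured against rhodamine concentration with 5 mM ATP in 50 mM Tris–HCl (pH 7.5 at 37 °C), 150 mM NaCl, 0.05% (w/v) β-DDM, 37 °C, 30 min. Bell-shaped activity curve fitted to a modified Michaelis–Menten equation giving Km (stimulation) and Ki (substrate inhibition); means ± SD, n = 3.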

Test [2] is described as follows: Inhibition of Cyanidioschyzon merolae ABCB1 ATPase activity assessed as inhibition constant by colorimetric analysis. The method in brief: as §1
In test [3] the test system is Cyanidioschyzon merolae. Nature of the test: Potency index, ratio of test compound Km to Rhodamine 6G Km for binding affinity to Cyanidioschyzon merolae ABCB1 assessed as Km.
The subject of test [4] is Cyanidioschyzon merolae. Nature of the test: Potency index, ratio of test compound Ki to Rhodamine 6G Ki for inhibition of Cyanidioschyzon merolae ABCB1 ATPase activity assessed as inhibition constant by colorimetric analysis.
Test [5] concerns Cyanidioschyzon merolae. The test is described as follows: Substrate activity at Cyanidioschyzon merolae ABCB1 4WY/M391W mutant assessed as tryptophan quenching ratio by measuring inner chamber entry by fluorescence based analysis. A digest of the protocol:
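Purified CmABCB1 4WY/M391W mutant (four of six native Trp removed, Trp introduced at 391), 13 μg/mL in 20 mM Tris–HCl (pH 7.5 at 25 °C), 150 mM NaCl, 0.05% (w/v) β-DDM, titrated with compound (0–1.0 μM) at 25 °C; excitation 290 nm, quenching ratio of emission at 340 nm.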

The subject of test [6] is Saccharomyces cerevisiae. The test is described as follows: Antimicrobial activity against Saccharomyces cerevisiae expressing AD1-8u- cells assessed as growth inhibition upto 30 uM incubated for 15 to 17 hrs. It is filed as functional, organism-based. To be noted: time 15-17 hrs. A digest of the protocol:
(§2)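 S. cerevisiae AD1-8u cells expressing wild-type CmABCB1, alongside mock-transfected AD1-8u cells, grown in YPD medium with a range of drug concentrations at 30 °C for 15–17 h; growth compared between strains; means ± SD, n = 3.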

For test [7], the system named is Saccharomyces cerevisiae. Nature of the test: Antimicrobial activity against Saccharomyces cerevisiae expressing AD1-8u- cells assessed as growth inhibition at 1 uM incubated for 15 to 17 hrs. The test is classed as functional, organism-based. To be noted: time 15-17 hrs. A digest of the protocol: as §2

Structures are written as SMILES. Active and inactive are the calls of the source. No cut-off for these calls is given here.

For the compound `Cc1cccc(COC(=O)c2ccccc2C2=c3cc4c(cc3Oc3cc5c(cc32)CCCN5)=NCCC4)c1`, the Km in test [1] stood at 0.56 µM. In addition, the Ki in test [2] stood at 8.4 µM.
For `O=C(OCc1cc(C(F)(F)F)cc(C(F)(F)F)c1)c1ccccc1C1=c2cc3c(cc2Oc2cc4c(cc21)CCCN4)=NCCC3`, in that order: 2.3 µM and 6.3 µM.
With `CCCCOC(=O)c1ccccc1C1=c2cc3c(cc2Oc2cc4c(cc21)CCCN4)=NCCC3`, the Km in test [1] worked out at 1.7 µM. Besides, in test [2], the Ki was determined as 14 µM.
For the compound `O=C(OCc1cccc(C(F)(F)F)c1)c1ccccc1C1=c2cc3c(cc2Oc2cc4c(cc21)CCCN4)=NCCC3`, the Km in test [1] was 0.44 µM. Also, in test [2], the Ki was found to be 18 µM.
For `CCCCOC(=O)c1ccccc1-c1c2cc(C)c(=[N+]3CCCC3)cc-2oc2cc(N3CCCC3)c(C)cc12`, in test [1], the Michaelis constant (Km) is 1.1 µM. In addition, the Ki in test [2] came out at 110 µM.
The like results for `CCCC/N=c1/cc2oc3cc(NCCCC)c(C)cc3c(-c3ccccc3C(=O)OCCCC)c-2cc1C` were, in that order, 3.2 µM and 160 µM.
The like results for `COc1cccc(COC(=O)c2ccccc2C2=c3cc4c(cc3Oc3cc5c(cc32)CCCN5)=NCCC4)c1` were, in that order, 0.58 µM and 8.2 µM.
On to `O=C(OCc1ccc2ccccc2c1)c1ccccc1C1=c2cc3c(cc2Oc2cc4c(cc21)CCCN4)=NCCC3`, for which the Michaelis constant (Km) in test [1] is 0.77 µM. In addition, the Ki in test [2] was determined as 9.6 µM.
Take `O=C(OCc1ccccc1C(F)(F)F)c1ccccc1C1=c2cc3c(cc2Oc2cc4c(cc21)CCCN4)=NCCC3`: the Km in test [1] is 3.9 µM. Further, the Ki in test [2] turned out to be 1.2 µM.
For `CCCCOC(=O)c1ccccc1C1=c2cc3c4c(c2Oc2c1cc1c5c2CCCN5CCC1)CCC[N+]=4CCC3`, in that order: 1.5 µM and 43 µM.
Regarding `O=C(OCCc1ccccc1)c1ccccc1C1=c2cc3c(cc2Oc2cc4c(cc21)CCCN4)=NCCC3`, in test [1], the Michaelis constant (Km) was 1.4 µM. The Ki in test [2] stood at 8.1 µM.
As for `COc1cccc(OC)c1COC(=O)c1ccccc1C1=c2cc3c(cc2Oc2cc4c(cc21)CCCN4)=NCCC3`, the Michaelis-Menten constant (Km) in test [1] was determined as 0.55 µM. Besides, in test [2], the Ki was determined as 5.8 µM. Also, the Ratio in test [3] is 5. In addition, in test [4], the Ratio Ki came out at 120. In addition, the Activity in test [5] is 30%.
With `COc1ccccc1COC(=O)c1ccccc1C1=c2cc3c(cc2Oc2cc4c(cc21)CCCN4)=NCCC3`, the Km in test [1] is 0.5 µM. Besides, the Ki in test [2] turned out to be 8.2 µM.
Regarding `CCCCOC(=O)c1ccccc1-c1c2cc(C)/c(=N\CC)cc-2oc2cc(NCC)c(C)cc12`, in test [1], the Km was found to be 4.6 µM. In addition, the Ki in test [2] was determined as 560 µM.
For the compound `COc1ccc(COC(=O)c2ccccc2C2=c3cc4c(cc3Oc3cc5c(cc32)CCCN5)=NCCC4)cc1`, in test [1], the Km stood at 0.73 µM. Also, in test [2], the Ki came to 9.1 µM.
As to `O=C(OCc1ccccc1)c1ccccc1C1=c2cc3c(cc2Oc2cc4c(cc21)CCCN4)=NCCC3`, the Km in test [1] came to 0.81 µM. Moreover, the Ki in test [2] is 8.9 µM.
As to `COc1cc(COC(=O)c2ccccc2C2=c3cc4c(cc3Oc3cc5c(cc32)CCCN5)=NCCC4)cc(OC)c1`, the Km in test [1] was 0.31 µM. The inhibition constant Ki in test [2] was found to be 31 µM.
Consider `O=C(OCc1cccc([N+](=O)[O-])c1)c1ccccc1C1=c2cc3c(cc2Oc2cc4c(cc21)CCCN4)=NCCC3`, for which, in test [1], the Km came to 0.55 µM. Further, in test [2], the inhibition constant Ki is 12 µM.
For `CN(C)c1cccc(COC(=O)c2ccccc2C2=c3cc4c(cc3Oc3cc5c(cc32)CCCN5)=NCCC4)c1`, the Km in test [1] amounted to 0.52 µM. The Ki in test [2] amounted to 10 µM.
As for `CC/N=c1/cc2oc3cc(NCC)c(C)cc3c(-c3ccccc3C(=O)OCC)c-2cc1C`, the Km in test [1] was 2.9 µM. The Ki in test [2] is 690 µM. For the same compound, in test [6], the result was inactive. Besides, the result in test [7] was Active.
